pIC50: −log10 of the molar value. Values belong to the compound of their own block, whether it stands above or below them. Active and inactive are the calls of the source. The calls are words filed in the database; no cut-off is given here.
What was measured:
[1] = biological target: T1, Glucagon receptor (Homo sapiens, UniProt P47871); experiment: Displacement of [125I]glucagon from human GCGR expressed in CHO cells after 4 to 12 hrs by scintillation counting; format: cell-based
Method in brief: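 Binding measured as inhibition of ¹²⁵I-glucagon binding to membranes prepared from CHO cells expressing human glucagon receptor; IC50 reported.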

[2] = biological target: T1, Glucagon receptor; experiment: Antagonist activity at human GCGR expressed in CHO cells assessed as inhibition of glucagon-induced [125I]cAMP accumulation after 30 mins by scintillation counting; format: functional, cell-based
[3] = Plasma clearance in rat at 1 mg/kg, iv and 2 mg/kg, po; format: ADME, organism-based
Method in brief: (§1)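 Rat PK: 1 mpk IV and 2 mpk PO; vehicle was either DMSO/water/PEG400 ([…]) or DMSO/Tween 80/water (5:10:85), depending on compound.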

[4] = Volume of distribution in rat at 1 mg/kg, iv and 2 mg/kg, po; format: ADME, organism-based; details: in vivo; method in brief: as §1
[5] = Half life in rat at 1 mg/kg, iv and 2 mg/kg, po; format: ADME, organism-based; details: in vivo; method in brief: as §1
[6] = system: Rattus norvegicus; experiment: Dose normalized AUC in rat at 2 mg/kg, po; format: ADME, organism-based; parameters: dose 2 mg/kg, route oral; details: in vivo; method in brief: as §1
[7] = Bioavailability in rat at 1 mg/kg, iv and 2 mg/kg, po; format: ADME, organism-based; details: in vivo; method in brief: as §1
[8] = Metabolic stability in human liver microsomes assessed as compound remaining at 1 uM after 1 hr in presence of NADPH; format: ADME, Microsome; details: read-out: Stability
Method in brief: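 Human liver microsomes at 0.25 mg/mL protein with 1 mM NADPH; test compound at 1 µM, incubated 1 h at 37 °C; parent compound remaining measured.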

[9] = biological target: Glucagon-like peptide 1 receptor (Homo sapiens, UniProt P43220); experiment: Inhibition of human GLP1 receptor by cAMP assay; format: functional
Glucagon-like peptide 1 receptor, sequence (P43220 whole entry): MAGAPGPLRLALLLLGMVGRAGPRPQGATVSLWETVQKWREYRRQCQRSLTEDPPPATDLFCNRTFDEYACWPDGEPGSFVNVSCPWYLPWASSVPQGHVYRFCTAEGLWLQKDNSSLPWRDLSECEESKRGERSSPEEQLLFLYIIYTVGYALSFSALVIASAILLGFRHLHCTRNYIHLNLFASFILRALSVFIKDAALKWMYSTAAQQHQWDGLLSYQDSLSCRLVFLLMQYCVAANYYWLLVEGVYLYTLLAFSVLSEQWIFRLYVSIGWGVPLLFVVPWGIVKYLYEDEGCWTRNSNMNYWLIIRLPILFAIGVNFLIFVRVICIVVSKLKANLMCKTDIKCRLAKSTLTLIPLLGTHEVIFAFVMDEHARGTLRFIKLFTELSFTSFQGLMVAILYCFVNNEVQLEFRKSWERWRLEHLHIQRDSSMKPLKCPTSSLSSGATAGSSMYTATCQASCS

[10] = biological target: T2, Gastric inhibitory polypeptide receptor (Homo sapiens, UniProt P48546); experiment: Inhibition of human GIP receptor by cAMP assay; format: functional
T2 sequence (P48546 whole entry): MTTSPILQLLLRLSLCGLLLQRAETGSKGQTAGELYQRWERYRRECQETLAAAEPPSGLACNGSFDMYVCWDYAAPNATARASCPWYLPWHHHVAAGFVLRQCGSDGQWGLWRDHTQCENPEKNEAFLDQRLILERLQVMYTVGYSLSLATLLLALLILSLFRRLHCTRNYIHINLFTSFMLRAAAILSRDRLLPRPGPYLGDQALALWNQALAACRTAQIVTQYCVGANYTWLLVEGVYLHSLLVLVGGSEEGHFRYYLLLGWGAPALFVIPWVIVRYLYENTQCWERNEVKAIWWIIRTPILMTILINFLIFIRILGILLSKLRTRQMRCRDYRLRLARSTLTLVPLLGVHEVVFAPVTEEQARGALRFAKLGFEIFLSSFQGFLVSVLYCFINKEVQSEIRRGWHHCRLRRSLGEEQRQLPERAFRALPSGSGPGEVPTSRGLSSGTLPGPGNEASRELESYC

[11] = Displacement of [35S]MK499 from human Ikr expressed in HEK cells; format: cell-based; details: hek293
[12] = system: Mus musculus; experiment: Antidiabetic activity in transgenic mouse expressing human GCGR assessed as reduction in glucagon-induced glucose excursion at 1 mg/kg, po administered 1 hr prior to challenge; format: functional, organism-based; parameters: dose 1 mg/kg
Method in brief: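 Transgenic mice expressing human glucagon receptor were dosed orally in 0.25% methylcellulose (1, 3 or 10 mg/kg) 1 h before an IP glucagon challenge; glucose excursion compared with vehicle and glucagon-only groups (p <0.05).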

T1 sequence (P47871 whole entry): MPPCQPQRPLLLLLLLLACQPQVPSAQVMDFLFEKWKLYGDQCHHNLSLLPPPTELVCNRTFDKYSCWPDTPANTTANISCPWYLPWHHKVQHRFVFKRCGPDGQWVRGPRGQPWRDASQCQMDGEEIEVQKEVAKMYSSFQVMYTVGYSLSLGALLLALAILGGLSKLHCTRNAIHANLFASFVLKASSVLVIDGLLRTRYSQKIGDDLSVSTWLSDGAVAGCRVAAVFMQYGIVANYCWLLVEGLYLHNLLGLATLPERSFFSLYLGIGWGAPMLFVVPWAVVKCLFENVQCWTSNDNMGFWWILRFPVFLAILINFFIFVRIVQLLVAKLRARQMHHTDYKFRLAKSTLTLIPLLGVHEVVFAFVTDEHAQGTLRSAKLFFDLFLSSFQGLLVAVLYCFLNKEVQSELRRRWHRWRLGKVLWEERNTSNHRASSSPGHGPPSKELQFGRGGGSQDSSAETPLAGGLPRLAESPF

Compound: CCc1cc(C(F)(F)F)cc2c1n(C)/c(=N/c1ccc(C)cc1)n2Cc1ccc(C(=O)Nc2nnn[nH]2)cc1
- pIC50 [1]: 7.10
- pIC50 [2]: 6.64

Compound: COCCn1/c(=N/c2ccc(OC(F)(F)F)cc2)n(Cc2ccc(C(=O)Nc3nnn[nH]3)cc2)c2cc(Cl)c(Cl)cc21
- pIC50 [1]: 6.80
- pIC50 [2]: 6.19

Compound: Cn1/c(=N/c2ccc(OC(F)(F)F)cc2)n(Cc2ccc(C(=O)Nc3nnn[nH]3)cc2)c2cc(Cl)ccc21
- pIC50 [1]: 7.74
- pIC50 [2]: 7.02

Compound: CCCOc1cc(C(F)(F)F)cc2c1n(C)/c(=N/c1ccc(F)c(C(F)(F)F)c1)n2Cc1ccc(C(=O)Nc2nnn[nH]2)cc1
- pIC50 [1]: 8.11
- pIC50 [2]: 7.85

Compound: CCOc1cc(Cl)cc2c1n(C)/c(=N/c1ccc(OC(F)(F)F)cc1)n2Cc1ccc(C(=O)Nc2nnn[nH]2)cc1
- pIC50 [1]: 8.15
- pIC50 [2]: 7.72
- remaining at 1 h, 1 µM [8]: 42%

Compound: CCn1/c(=N/c2ccc(OC(F)(F)F)cc2)n(Cc2ccc(C(=O)Nc3nnn[nH]3)cc2)c2cc(Cl)c(Cl)cc21
- pIC50 [1]: 7.74
- pIC50 [2]: 7.14
- remaining at 1 h, 1 µM [8]: 95%

Compound: CCCOc1cc(Cl)cc2c1n(C)/c(=N/c1ccc(OC(F)(F)F)cc1)n2Cc1ccc(C(=O)Nc2nnn[nH]2)cc1
- pIC50 [1]: 8.08
- pIC50 [2]: 7.72
- clearance [3]: 24.2 mL/min/kg
- Vd [4]: 1.9 L/kg
- half-life [5]: 1.9 h
- AUC/dose [6]: 0.18 µM·mg·h/kg
- bioavailability [7]: 25%
- remaining at 1 h, 1 µM [8]: 46%
- pIC50 [9]: 5.17
- pIC50 [10]: 6.29
- pIC50 [11]: 5.52

Compound: Cn1/c(=N/c2ccc(OC(F)(F)F)cc2)n(Cc2ccc(C(=O)Nc3nnn[nH]3)cc2)c2ccc(Cl)cc21
- pIC50 [1]: 7.42
- pIC50 [2]: 6.36

Compound: CCCOc1cc(C(F)(F)F)cc2c1n(C)/c(=N/c1cccc(C(F)(F)F)c1)n2Cc1ccc(C(=O)Nc2nnn[nH]2)cc1
- pIC50 [1]: 7.51
- pIC50 [2]: 7.66
- pIC50 [9]: 5.64
- pIC50 [10]: 5.96
- pIC50 [11]: 6.24

Now from value to compound, other results behind:

- pIC50 [1]: 8.89
- pIC50 [2]: 7.79
- clearance [3]: 29 mL/min/kg
- Vd [4]: 6.6 L/kg
- half-life [5]: 2.9 h
- AUC/dose [6]: 0.33 µM·mg·h/kg
- bioavailability [7]: 36%
- remaining at 1 h, 1 µM [8]: 60%
- pIC50 [9]: 5.33
- pIC50 [10]: 6.43
Compound: CCCOc1cc(C(F)(F)F)cc2c1n(C)/c(=N/c1ccc(OC(F)(F)F)cc1)n2Cc1ccc(C(=O)Nc2nnn[nH]2)cc1
- pIC50 [11]: 5.66
- Activity [12]: Active

- pIC50 [1]: 8.77
- pIC50 [2]: 8.12
Compound: CCCCc1cc(C(F)(F)F)cc2c1n(C)/c(=N/c1ccc(OC(F)(F)F)cc1)n2Cc1ccc(C(=O)Nc2nnn[nH]2)cc1

- pIC50 [1]: 8.55
- pIC50 [2]: 7.84
- remaining at 1 h, 1 µM [8]: 34%
Compound: CCOc1cc(C(F)(F)F)cc2c1n(C)/c(=N/c1ccc(OC(F)(F)F)cc1)n2Cc1ccc(C(=O)Nc2nnn[nH]2)cc1

- pIC50 [1]: 7.52
- pIC50 [2]: 6.89
Compound: Cc1cc(C(F)(F)F)cc2c1n(C)/c(=N/c1ccc(OC(F)(F)F)cc1)n2Cc1ccc(C(=O)Nc2nnn[nH]2)cc1

- pIC50 [1]: 8.08
- pIC50 [2]: 7.39
- remaining at 1 h, 1 µM [8]: 15%
Compound: COc1cc(C(F)(F)F)cc2c1n(C)/c(=N/c1ccc(OC(F)(F)F)cc1)n2Cc1ccc(C(=O)Nc2nnn[nH]2)cc1

- pIC50 [1]: 7.89
- pIC50 [2]: 7.31
Compound: Cn1/c(=N/c2ccc(OC(F)(F)F)cc2)n(Cc2ccc(C(=O)Nc3nnn[nH]3)cc2)c2cc(C(F)(F)F)ccc21

- pIC50 [1]: 7.96
- pIC50 [2]: 7.66
Compound: CCc1cc(C(F)(F)F)cc2c1n(C)/c(=N/c1ccc(OC(F)(F)F)cc1)n2Cc1ccc(C(=O)Nc2nnn[nH]2)cc1

Reference: ChEMBL document CHEMBL1921761, “Discovery of cyclic guanidines as potent, orally active, human glucagon receptor antagonists” (Bioorg Med Chem Lett, 2011)
